Compound in this data set: NC(=O)c1ccc[n+]([C@@H]2O[C@H](COP(=O)([O-])OP(=O)(O)OC[C@H]3O[C@@H](n4cnc5c(N)ncnc54)[C@H](O)[C@@H]3O)[C@@H](O)[C@H]2O)c1
As to the kind of experiment: In vitro inhibitory activity against pig heart cytoplasmic malate dehydrogenase (MDH),. In a few lines:
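Pig heart enzymes (cytoplasmic MDH or LDH, from ammonium sulfate suspension) assayed in 0.05 M Tris HCl pH 9.0, with NAD as substrate; rates from NADH appearance by A340 (ε 6.22 mM⁻¹cm⁻¹) or fluorescence calibrated against NADH standards. Run at least in duplicate; kinetic constants from Lineweaver-Burk plots by linear regression.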

For orientation: Km means the concentration of substrate that gives half-maximal velocity.

B1: Malate dehydrogenase, cytoplasmic (Sus scrofa), P11708 (protein)
chain: MSEPIRVLVTGAAGQIAYSLLYSIGNGSVFGKDQPIILVLLDITPMMGVLDGVLMELQDCALPLLKDVIATDKEEIAFKDLDVAILVGSMPRRDGMERKDLLKANVKIFKCQGAALDKYAKKSVKVIVVGNPANTNCLTASKSAPSIPKENFSCLTRLDHNRAKAQIALKLGVTSDDVKNVIIWGNHSSTQYPDVNHAKVKLQAKEVGVYEAVKDDSWLKGEFITTVQQRGAAVIKARKLSSAMSAAKAICDHVRDIWFGTPEGEFVSMGIISDGNSYGVPDDLLYSFPVTIKDKTWKIVEGLPINDFSREKMDLTAKELAEEKETAFEFLSSA
As for B1, the Michaelis constant (Km) was found to be 33.9 µM.

The record behind these values is ChEMBL document CHEMBL1124735, “Dehydrogenase binding by tiazofurin anabolites” (J Med Chem, 1990).
